Series [1] addresses Bifunctional dihydrofolate reductase-thymidylate synthase (Leishmania major, UniProt P07382). In words: Inhibition of recombinant Leishmania major DHFR-TS expressed in Escherichia coli BL21 (DE3) cells using dihydrofolate as substrate in presence of NADPH by spectrophotometric analysis.
The target of series [2] is Bifunctional dihydrofolate reductase-thymidylate synthase (Trypanosoma brucei brucei, UniProt Q27783). Kind of series: Inhibition of recombinant Trypanosoma brucei DHFR-TS expressed in Escherichia coli BL21 (DE3) cells using dihydrofolate as substrate in presence of NADPH by spectrophotometric analysis.
In another series the test system is A549. In words: Cytotoxicity against human A549 cells at 10 uM measured after 48 hrs by Celltiter-Glo assay relative to control. Type of series: toxicity, cell-based. Particulars: a549, 48 h. In outline:
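Tested at 10 μM. A549 cells grown in DMEM with 10% FCS, streptomycin 100 μg/mL and penicillin G 100 U/mL. Viability read as cellular ATP by CellTiter-Glo luminescence.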

The target of a further series is CYP2D6 (Homo sapiens, UniProt P10635). In words: Inhibition of CYP2D6 (unknown origin) expressed in baculovirus-infected insect cells at 10 uM using CYP/Luciferin as substrate incubated for 30 mins in presence of NADPH by luminescence based analysis relative to control. Conditions: probe CYP/Luciferin. Type of series: ADME. In a few lines: (§1)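 Tested at 10 μM using microsomal preparations of each CYP isoform from baculovirus-infected insect cells on a luminescent P450-Glo platform. The enzyme acts on its substrate to give light, and a fall in luminescence indicates inhibition.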

Series [3] deals with T1, Pteridine reductase, putative (Trypanosoma brucei, UniProt Q581W1).
T1 sequence (Q581W1 whole entry): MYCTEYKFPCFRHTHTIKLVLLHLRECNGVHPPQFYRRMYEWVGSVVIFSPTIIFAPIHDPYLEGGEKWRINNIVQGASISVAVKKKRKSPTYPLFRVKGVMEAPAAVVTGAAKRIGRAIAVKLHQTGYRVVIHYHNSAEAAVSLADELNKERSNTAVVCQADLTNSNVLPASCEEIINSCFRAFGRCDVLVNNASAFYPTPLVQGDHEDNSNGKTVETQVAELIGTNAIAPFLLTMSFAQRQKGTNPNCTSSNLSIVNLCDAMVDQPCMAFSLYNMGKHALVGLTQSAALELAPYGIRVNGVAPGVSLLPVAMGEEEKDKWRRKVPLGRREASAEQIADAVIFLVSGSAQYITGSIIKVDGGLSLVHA
Kind of series: Inhibition of recombinant Trypanosoma brucei PTR1 expressed in Escherichia coli BL21 (DE3) cells using H2B as substrate in presence of cytochrome c and NADPH by envision multilabel reader.

Another series relates to 786-0. Kind of series: Mitochondrial toxicity in human 786-0 cells at 10 uM incubated with compound for 6 hrs followed by incubation with MitoTracker Red chloromethyl-X-rosamine dye for 45 mins by imaging analysis relative to control. The class given is cell-based. Particulars: 786-0, 6 h. In outline:
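Tested at 10 μM. 786-O cells kept in RPMI-1640 with 2 mM glutamine, 10% FCS, streptomycin 100 μg/mL and penicillin G 100 U/mL. Mitochondrial toxicity read as MitoTracker Red (chloromethyl-X-rosamine) uptake by high-content imaging.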

Series [4] relates to human DHFR versus Trypanosoma brucei PTR1. In words: Selectivity index, ratio of IC50 for human DHFR to IC50 for Trypanosoma brucei PTR1. The class given is toxicity. Conditions: read-out: Ratio IC50.
Series [5] concerns human DHFR versus Leishmania major DHFR. Kind of series: Selectivity index, ratio of IC50 for human DHFR to IC50 for Leishmania major DHFR. Particulars: read-out: Ratio IC50. The class given is toxicity.
The next series concerns the target T2, Dihydrofolate reductase (Homo sapiens, UniProt P00374).
T2 sequence (P00374 whole entry): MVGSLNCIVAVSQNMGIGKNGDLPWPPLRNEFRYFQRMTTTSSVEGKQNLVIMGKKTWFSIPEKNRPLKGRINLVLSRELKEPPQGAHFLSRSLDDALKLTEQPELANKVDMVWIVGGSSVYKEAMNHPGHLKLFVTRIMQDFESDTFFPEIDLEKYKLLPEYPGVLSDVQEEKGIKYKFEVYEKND
Kind of series: Inhibition of recombinant human DHFR expressed in Escherichia coli BL21 (DE3) cells using dihydrofolate as substrate in presence of NADPH by spectrophotometric analysis. The class given is toxicity.

A further series concerns the target T3, Pteridine reductase 1 (Leishmania major, UniProt Q01782).
T3 sequence (Q01782 whole entry): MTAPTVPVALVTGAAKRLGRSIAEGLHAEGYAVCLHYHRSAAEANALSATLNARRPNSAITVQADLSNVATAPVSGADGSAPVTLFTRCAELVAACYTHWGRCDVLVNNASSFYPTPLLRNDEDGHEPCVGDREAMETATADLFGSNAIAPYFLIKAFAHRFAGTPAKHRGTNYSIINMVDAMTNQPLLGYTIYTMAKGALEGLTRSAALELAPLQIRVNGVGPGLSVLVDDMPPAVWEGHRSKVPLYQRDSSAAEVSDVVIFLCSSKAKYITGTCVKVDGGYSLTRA
In words: Inhibition of recombinant Leishmania major PTR1 expressed in Escherichia coli BL21 (DE3) cells using H2B as substrate in presence of cytochrome c and NADPH by envision multilabel reader.

For series [6], the system named is human DHFR versus Trypanosoma brucei DHFR. In words: Selectivity index, ratio of IC50 for human DHFR to IC50 for Trypanosoma brucei DHFR. Particulars: read-out: Ratio IC50. Type of series: toxicity.
The target in a further series is CYP2C9 (Homo sapiens, UniProt P11712). Kind of series: Inhibition of CYP2C9 (unknown origin) expressed in baculovirus-infected insect cells at 10 uM using CYP/Luciferin as substrate incubated for 30 mins in presence of NADPH by luminescence based analysis relative to control. The class given is ADME. Particulars: probe CYP/Luciferin. In outline:
as §1

For series [7], the system named is human DHFR versus Leishmania major PTR1. In words: Selectivity index, ratio of IC50 for human DHFR to IC50 for Leishmania major PTR1. The class given is toxicity. Conditions: read-out: Ratio IC50.
Another series concerns the target T4, CYP1A2 (Homo sapiens, UniProt P05177).
T4 sequence (P05177 whole entry): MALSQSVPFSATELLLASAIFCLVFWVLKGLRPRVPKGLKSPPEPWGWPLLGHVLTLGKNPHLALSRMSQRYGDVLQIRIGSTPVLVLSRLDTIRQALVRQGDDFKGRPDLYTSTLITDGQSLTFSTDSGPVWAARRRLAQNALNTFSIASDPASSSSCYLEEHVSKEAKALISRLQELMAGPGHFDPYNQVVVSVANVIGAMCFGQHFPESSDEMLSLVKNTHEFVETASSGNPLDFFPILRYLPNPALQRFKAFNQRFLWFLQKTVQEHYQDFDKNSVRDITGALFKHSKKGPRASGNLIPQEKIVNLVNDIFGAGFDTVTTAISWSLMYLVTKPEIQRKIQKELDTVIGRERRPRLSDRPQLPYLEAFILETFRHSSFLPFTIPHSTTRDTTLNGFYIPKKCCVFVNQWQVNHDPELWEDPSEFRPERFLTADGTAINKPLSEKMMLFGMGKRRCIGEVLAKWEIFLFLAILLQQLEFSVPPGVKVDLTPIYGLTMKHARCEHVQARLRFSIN
In words: Inhibition of CYP1A2 (unknown origin) expressed in baculovirus-infected insect cells at 10 uM using CYP/Luciferin as substrate incubated for 30 mins in presence of NADPH by luminescence based analysis relative to control. Conditions: probe CYP/Luciferin. Type of series: ADME. In outline: as §1

The target of a further series is CYP2C19 (Homo sapiens, UniProt P33261). In words: Inhibition of CYP2C19 (unknown origin) expressed in baculovirus-infected insect cells at 10 uM using CYP/Luciferin as substrate incubated for 30 mins in presence of NADPH by luminescence based analysis relative to control. Conditions: probe CYP/Luciferin. The class given is ADME. In outline:
as §1

SMILES strings stand for the structures.

Bifunctional dihydrofolate reductase-thymidylate synthase (Leishmania major, UniProt P07382), sequence (P07382 whole entry): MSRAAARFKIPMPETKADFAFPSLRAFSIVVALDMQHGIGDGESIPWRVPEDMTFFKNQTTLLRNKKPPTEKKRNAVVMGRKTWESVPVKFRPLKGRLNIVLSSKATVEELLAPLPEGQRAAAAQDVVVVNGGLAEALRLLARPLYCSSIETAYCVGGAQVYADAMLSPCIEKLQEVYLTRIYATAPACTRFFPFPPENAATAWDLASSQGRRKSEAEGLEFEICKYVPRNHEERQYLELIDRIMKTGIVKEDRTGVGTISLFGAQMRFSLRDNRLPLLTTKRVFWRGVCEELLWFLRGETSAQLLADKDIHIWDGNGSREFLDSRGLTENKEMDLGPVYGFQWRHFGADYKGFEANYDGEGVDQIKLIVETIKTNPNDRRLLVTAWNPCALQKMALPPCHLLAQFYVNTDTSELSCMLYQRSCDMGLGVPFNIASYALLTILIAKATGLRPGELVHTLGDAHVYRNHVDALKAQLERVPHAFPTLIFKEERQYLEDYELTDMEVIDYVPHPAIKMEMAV
Bifunctional dihydrofolate reductase-thymidylate synthase (Trypanosoma brucei brucei, UniProt Q27783), sequence (Q27783 whole entry): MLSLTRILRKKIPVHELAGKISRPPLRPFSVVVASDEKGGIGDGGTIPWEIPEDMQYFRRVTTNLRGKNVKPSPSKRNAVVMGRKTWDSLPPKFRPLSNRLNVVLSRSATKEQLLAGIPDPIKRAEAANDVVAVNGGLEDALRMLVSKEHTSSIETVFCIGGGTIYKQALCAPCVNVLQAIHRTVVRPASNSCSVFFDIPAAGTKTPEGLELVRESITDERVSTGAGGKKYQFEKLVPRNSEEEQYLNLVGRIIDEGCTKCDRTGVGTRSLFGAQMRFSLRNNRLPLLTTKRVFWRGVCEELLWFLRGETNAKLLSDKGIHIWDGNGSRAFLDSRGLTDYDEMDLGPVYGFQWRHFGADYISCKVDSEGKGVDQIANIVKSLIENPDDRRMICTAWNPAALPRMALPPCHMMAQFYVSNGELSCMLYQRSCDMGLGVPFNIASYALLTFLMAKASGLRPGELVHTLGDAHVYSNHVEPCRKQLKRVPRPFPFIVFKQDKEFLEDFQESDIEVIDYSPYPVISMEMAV
CYP2C9, sequence (P11712 whole entry): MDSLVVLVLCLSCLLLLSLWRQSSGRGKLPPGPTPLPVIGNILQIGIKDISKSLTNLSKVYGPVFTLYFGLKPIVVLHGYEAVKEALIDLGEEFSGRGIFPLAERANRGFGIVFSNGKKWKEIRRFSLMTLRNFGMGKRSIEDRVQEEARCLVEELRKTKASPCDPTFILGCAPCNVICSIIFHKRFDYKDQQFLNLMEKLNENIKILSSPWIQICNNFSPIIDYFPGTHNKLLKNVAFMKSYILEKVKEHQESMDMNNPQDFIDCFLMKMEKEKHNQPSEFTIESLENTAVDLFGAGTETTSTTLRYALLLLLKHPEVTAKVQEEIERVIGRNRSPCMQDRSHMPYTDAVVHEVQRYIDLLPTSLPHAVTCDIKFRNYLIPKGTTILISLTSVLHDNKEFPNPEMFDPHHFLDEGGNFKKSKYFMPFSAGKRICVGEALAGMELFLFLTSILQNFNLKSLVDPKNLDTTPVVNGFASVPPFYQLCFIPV
CYP2D6, sequence (P10635 whole entry, canonical isoform): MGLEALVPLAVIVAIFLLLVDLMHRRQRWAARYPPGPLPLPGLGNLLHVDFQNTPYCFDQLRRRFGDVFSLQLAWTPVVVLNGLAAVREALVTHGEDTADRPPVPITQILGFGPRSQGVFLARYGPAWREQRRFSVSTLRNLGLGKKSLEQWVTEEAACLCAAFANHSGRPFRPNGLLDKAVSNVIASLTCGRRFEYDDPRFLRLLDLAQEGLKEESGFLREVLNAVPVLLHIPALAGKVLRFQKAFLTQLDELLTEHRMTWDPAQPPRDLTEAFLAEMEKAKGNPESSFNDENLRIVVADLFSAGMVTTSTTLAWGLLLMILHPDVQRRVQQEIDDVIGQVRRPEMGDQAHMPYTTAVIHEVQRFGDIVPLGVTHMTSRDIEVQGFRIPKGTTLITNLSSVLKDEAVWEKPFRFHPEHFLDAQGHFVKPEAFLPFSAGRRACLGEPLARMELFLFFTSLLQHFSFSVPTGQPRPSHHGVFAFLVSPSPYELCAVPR
CYP2C19, sequence (P33261 whole entry): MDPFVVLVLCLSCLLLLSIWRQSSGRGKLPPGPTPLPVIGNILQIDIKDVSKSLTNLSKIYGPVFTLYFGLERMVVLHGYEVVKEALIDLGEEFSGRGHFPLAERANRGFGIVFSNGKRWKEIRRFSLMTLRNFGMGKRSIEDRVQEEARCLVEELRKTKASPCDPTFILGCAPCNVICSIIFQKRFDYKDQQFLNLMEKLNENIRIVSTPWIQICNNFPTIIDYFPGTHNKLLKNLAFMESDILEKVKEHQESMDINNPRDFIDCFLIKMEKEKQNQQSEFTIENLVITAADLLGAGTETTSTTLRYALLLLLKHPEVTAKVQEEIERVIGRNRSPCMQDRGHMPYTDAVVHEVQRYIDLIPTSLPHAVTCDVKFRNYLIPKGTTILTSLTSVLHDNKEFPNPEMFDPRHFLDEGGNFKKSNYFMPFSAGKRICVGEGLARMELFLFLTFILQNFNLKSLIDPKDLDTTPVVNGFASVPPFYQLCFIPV

Regarding `COC(=O)C1CCN(C(=O)c2ccc(N(CCO)Cc3cnc4nc(N)nc(N)c4n3)cc2)CC1`, the IC50 came out at 1210 nM in [1], 1260 nM in [2] and 200 nM in [3]. The Activity with A549 was found to be 100%; with 786-0, 0%. The inhibition at 0.5 h, 10 µM at CYP2D6 is 0%.

On to `COC(=O)C1CCN(C(=O)c2ccc(N(CCCO)Cc3cnc4nc(N)nc(N)c4n3)cc2)CC1`, for which the IC50 came to 760 nM in series [1]; 430 nM in [2]; 15000 nM at Dihydrofolate reductase; 220 nM on Pteridine reductase 1; 30 nM in series [3]. Also, the selectivity ratio in series [4] came out at 500; in [5] it was 20; in [6], 35; in series [7], 68. The values for the Activity in the series with A549 and in the series on 786-0 were 100% and 0%, respectively. Also, the inhibition at 0.5 h, 10 µM on CYP2C9 stood at 17%.

As to `COC(=O)C1CCN(C(=O)Cc2ccc(NCc3cnc4nc(N)nc(N)c4n3)cc2)CC1`, the half-inhibitory concentration (IC50) in series [1] was determined as 850 nM; in [2] it was 620 nM; at Dihydrofolate reductase, 35000 nM; at Pteridine reductase 1, 1140 nM; in series [3], 140 nM. Besides, the selectivity ratio came to 250 in [4], 41 in [5], 56 in series [6] and 31 in [7]. The inhibition at 0.5 h, 10 µM at CYP1A2 and at CYP2C19 was 12% in each case. Also, the Activity in the series on A549 was determined as 100%; in the series on 786-0, 0%.

The values above are taken from ChEMBL document CHEMBL5143713, “Multitarget, Selective Compound Design Yields Potent Inhibitors of a Kinetoplastid Pteridine Reductase 1” (J Med Chem, 2022).
